The values that follow come from ChEMBL document CHEMBL5032493, “Synthesis and Evaluation of PPARδ Agonists That Promote Osteogenesis in a Human Mesenchymal Stem Cell Culture and in a Mouse Model of Human Osteoporosis” (J Med Chem, 2021).

The source made the active and inactive calls. No cut-off for these calls is given here. Some results are limits rather than exact numbers.

A word on the EC50: it is the midpoint of the concentration-response curve.

For data set [1], the system named is Mesenchymal stem cells. As to the kind of experiment: Induction of osteogenesis differentiation in human Mesenchymal stem cells at 10 uM incubated for 21 days by Alizarin Red S staining-based microscopic analysis. The data set is classed as functional, cell-based. As to conditions: time 21.0 day.
The test system of data set [2] is L929. The experiment in a line: Cytotoxicity against mouse L929 cells assessed as reduction in cell viability at 100 uM. The settings on record: l929, 100 µM. Format: cell-based.
Data set [3] has as its target T1, Peroxisome proliferator-activated receptor alpha (Homo sapiens, UniProt Q07869).
T1 sequence (Q07869 whole entry): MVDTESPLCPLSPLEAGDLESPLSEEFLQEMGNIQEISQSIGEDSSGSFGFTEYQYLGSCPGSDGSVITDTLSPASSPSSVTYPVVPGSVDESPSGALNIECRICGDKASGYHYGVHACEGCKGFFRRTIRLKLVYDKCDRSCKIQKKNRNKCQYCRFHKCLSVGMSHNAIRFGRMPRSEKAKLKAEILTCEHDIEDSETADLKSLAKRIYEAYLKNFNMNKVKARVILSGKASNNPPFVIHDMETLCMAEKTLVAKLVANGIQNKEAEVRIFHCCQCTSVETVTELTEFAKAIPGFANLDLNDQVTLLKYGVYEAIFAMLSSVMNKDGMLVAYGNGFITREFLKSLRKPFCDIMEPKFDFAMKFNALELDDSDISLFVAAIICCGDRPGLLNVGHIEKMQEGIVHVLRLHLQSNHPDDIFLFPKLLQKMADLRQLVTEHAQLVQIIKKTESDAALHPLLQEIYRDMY
As to the kind of experiment: Agonist activity at human PPARalpha transfected in COS-7 cells assessed luciferase activity measured after 24 hrs by cell based luciferase transactivation assay. In short, it runs like this: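 Transient transfection of COS-7 cells with human PPARα, PPARγ or PPARδ plus luciferase reporter; constitutive Renilla luciferase also read. Three or more independent experiments in triplicate (N ≥ 9).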

Data set [4] concerns Mesenchymal stem cells. As to the kind of experiment: Induction of adipogenesis differentiation in human Mesenchymal stem cells at 1 uM incubated for 21 days by […] staining-based microscopic analysis. The data set is classed as functional, cell-based. The settings on record: time 21.0 day.
Data set [5] concerns Mesenchymal stem cells. The experiment in a line: Induction of adipogenesis differentiation in human Mesenchymal stem cells at 10 uM incubated for 21 days by […] staining-based microscopic analysis. The data set is classed as functional, cell-based. As to conditions: time 21.0 day.
Data set [6] has as its system L929. The experiment in a line: Cytotoxicity against mouse L929 cells assessed as reduction in cell viability at 1 to 100 uM measured after 72 hrs. The data set is classed as cell-based. The settings on record: l929, 72 h, dose 1-100 µM.
In data set [7] the test system is Mesenchymal stem cells. The experiment in a line: Induction of osteogenesis differentiation in human Mesenchymal stem cells at 1 uM incubated for 21 days by Alizarin Red S staining-based microscopic analysis. Format: functional, cell-based. As to conditions: time 21.0 day.
Data set [8] is described as follows: Cytotoxicity against human HEK293T/17 cells assessed as reduction in cell viability at 10 to 100 uM measured after 72 hrs by MTT assay. Format: cell-based. As to conditions: hek293t/17, 72 h, dose 10-100 µM. The method in brief: (§1)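 HEK 293T/17 cultures exposed to agent for 24 h or 72 h; viability by MTT. Controls: H2O2 (toxic positive), plain medium, vehicle at 0.1% DMSO corresponding to the 100 μM dose; doses by serial dilution in medium. Quadruplicate (N = 4), mean with SD; two-tailed P versus 0 μM. Viability <70% taken as relevant to human toxicity.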

Data set [9] concerns Mus musculus. The experiment in a line: Antiosteoporotic activity against OVX-induced bone loss C57BL/6 mouse model assessed as increase in trabecular bone density at 10 mg/kg, po for 6 weeks by microcomputed tomography method relative to sham treated control. The data set is classed as functional, organism-based. In short, it runs like this:
(§2)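 Female C57BL/6 mice ovariectomized at 12 weeks of age; sham-operated group kept ovaries intact. After recovery, daily oral gavage of compound or vehicle for 6 weeks, sacrifice at 22 weeks of age. Distal femur trabecular structure analysed by micro-computed tomography, including bone volume/total volume, compared with sham mice; GW0742 as positive control.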

Data set [10] addresses T2, Peroxisome proliferator-activated receptor alpha (Homo sapiens) (UniProt Q07869).
T2 sequence (whole entry): T1 sequence (Q07869 whole entry)
The experiment in a line: Agonist activity at human PPARalpha transfected in COS-7 cells assessed maximum luciferase activity measured after 24 hrs by cell based luciferase transactivation assay relative to gemfibrozil. As to conditions: filed as agonist. In short, it runs like this:
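Transient transfection of COS-7 cells with human PPARα, PPARγ or PPARδ plus luciferase reporter; constitutive Renilla luciferase also read. […] Three or more independent experiments in triplicate (N ≥ 9).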

Data set [11] is described as follows: Cytotoxicity against human HEK293T/17 cells assessed as reduction in cell viability incubated for 24 hrs by MTT assay. Format: cell-based. The settings on record: hek293t/17, 24 h. In short, it runs like this:
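HEK 293T/17 cultures were exposed to drug for 24 h and viability was read by standard MTT. Doses came from serial dilution in medium, top dose 100 μM. Controls were medium only, a DMSO vehicle at its highest level (0.1% in medium before adding to cells), and H2O2 as a toxic control. Runs were in quadruplicate (N = 4), reported as mean with SD and compared to 0 μM by two-tailed P.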
(Tetrazolium dyes change colour on reduction, which living cells bring about.)

For data set [12], the system named is Mesenchymal stem cells. As to the kind of experiment: Cytotoxicity against human Mesenchymal stem cells expressing human PPARdelta assessed as morphological changes at 50 uM by microscopy analysis. The data set is classed as cell-based.
The target in data set [13] is T3, Peroxisome proliferator-activated receptor gamma (Homo sapiens, UniProt P37231).
T3 sequence (P37231 whole entry): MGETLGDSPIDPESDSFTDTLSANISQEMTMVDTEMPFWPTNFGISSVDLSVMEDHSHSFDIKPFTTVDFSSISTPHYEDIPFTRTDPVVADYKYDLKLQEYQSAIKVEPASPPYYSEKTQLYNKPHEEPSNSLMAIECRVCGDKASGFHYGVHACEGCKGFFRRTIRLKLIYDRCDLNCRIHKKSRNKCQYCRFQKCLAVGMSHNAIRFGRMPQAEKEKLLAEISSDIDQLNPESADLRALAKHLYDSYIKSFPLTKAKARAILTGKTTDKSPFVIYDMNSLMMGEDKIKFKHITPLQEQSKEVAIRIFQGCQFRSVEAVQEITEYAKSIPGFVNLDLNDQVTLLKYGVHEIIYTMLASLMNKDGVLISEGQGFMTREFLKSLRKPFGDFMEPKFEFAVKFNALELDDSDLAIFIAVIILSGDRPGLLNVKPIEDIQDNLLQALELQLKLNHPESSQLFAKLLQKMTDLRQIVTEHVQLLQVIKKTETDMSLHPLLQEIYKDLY
As to the kind of experiment: Agonist activity at human PPARgamma transfected in COS-7 cells assessed luciferase activity measured after 24 hrs by cell based luciferase transactivation assay.

The subject of data set [14] is Mus musculus. The experiment in a line: Antiosteoporotic activity against OVX-induced bone loss C57BL/6 mouse model assessed as increase in ratio of bone volume to total volume at 10 mg/kg, po for 6 weeks by microcomputed tomography method relative to sham treated control. Format: functional, organism-based. In short, it runs like this: as §2
The nature of data set [15]: Toxicity in OVX-induced bone loss C57BL/6 mouse model assessed as change in eating at 10 mg/kg, po for 6 weeks. The data set is classed as organism-based. The settings on record: in vivo, 1008 h. The method in brief:
(§3)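 OVX C57BL/6 females (surgery at 12 weeks, sham controls) dosed daily by oral gavage for 6 weeks. Gross toxicity monitored during dosing as weight, behaviour, eating and other habits versus controls.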

In data set [16] the test system is COS-7 (Chlorocebus aethiops). The experiment in a line: Cytotoxicity against COS-7 cells expressing human PPARdelta assessed as morphological changes at lower concentration by microscopy analysis. The settings on record: monkey.
Data set [17] concerns Mesenchymal stem cells. As to the kind of experiment: Induction of osteogenesis differentiation in human Mesenchymal stem cells at 20 uM incubated for 21 days by Alizarin Red S staining-based microscopic analysis. The data set is classed as functional, cell-based. As to conditions: time 21.0 day.
Data set [18] is described as follows: Glutathione reactivity at pH 7.4 assessed as compound remaining measured after 24 hrs by LC-MS/MS method. Format: physicochemical. As to conditions: pH 7.4, 24 h. In short, it runs like this:
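Substrate incubated in triplicate with 10-fold excess glutathione in pH 7.4 phosphate buffer containing 50% methanol at 25 °C for up to 24 h. Substrate loss followed at several time points by LC-MS/MS, which also confirmed the structure of glutathione conjugates.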

The nature of data set [19]: Cytotoxicity against human HEK293T/17 cells assessed as reduction in cell viability at 10 to 100 uM measured after 24 hrs by MTT assay. Format: cell-based. The settings on record: hek293t/17, 24 h, dose 10-100 µM. In short, it runs like this: as §1
Data set [20] has as its target T4, Peroxisome proliferator-activated receptor delta (Homo sapiens, UniProt Q03181).
T4 sequence (Q03181 whole entry): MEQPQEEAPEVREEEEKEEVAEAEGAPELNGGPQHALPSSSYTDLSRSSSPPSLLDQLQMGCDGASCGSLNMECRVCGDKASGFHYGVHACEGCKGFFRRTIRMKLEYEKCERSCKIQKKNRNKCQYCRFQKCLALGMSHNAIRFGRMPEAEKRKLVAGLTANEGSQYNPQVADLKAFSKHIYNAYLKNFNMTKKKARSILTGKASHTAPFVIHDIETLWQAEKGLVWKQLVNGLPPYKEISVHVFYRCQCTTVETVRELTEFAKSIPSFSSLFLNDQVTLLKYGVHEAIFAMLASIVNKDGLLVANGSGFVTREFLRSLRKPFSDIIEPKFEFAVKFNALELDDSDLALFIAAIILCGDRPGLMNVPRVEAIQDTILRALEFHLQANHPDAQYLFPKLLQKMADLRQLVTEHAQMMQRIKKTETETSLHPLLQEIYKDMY
As to the kind of experiment: Agonist activity at human PPARdelta transfected in COS-7 cells assessed luciferase activity measured after 24 hrs by cell based luciferase transactivation assay.

The subject of data set [21] is PPARdelta (human, expressed in COS-7 cells). As to the kind of experiment: Cell toxicity index, ratio of CT50 to EC50 for agonist activity at human PPARdelta expressed in COS-7 cells. The settings on record: monkey.
Data set [22] relates to Mus musculus. The experiment in a line: Antiosteoporotic activity against OVX-induced bone loss C57BL/6 mouse model assessed as increase in microarchitectures at 10 mg/kg, po for 6 weeks by microcomputed tomography method relative to sham treated control. The data set is classed as functional, organism-based. In short, it runs like this:
as §2

The subject of data set [23] is Mesenchymal stem cells. As to the kind of experiment: Induction of adipogenesis differentiation in human Mesenchymal stem cells at 20 uM incubated for 21 days by […] staining-based microscopic analysis. The data set is classed as functional, cell-based. As to conditions: time 21.0 day.
Data set [24] in a line: Toxicity in OVX-induced bone loss C57BL/6 mouse model assessed as change in body weight at 10 mg/kg, po for 6 weeks. Format: organism-based. As to conditions: in vivo, 1008 h. In short, it runs like this: as §3
Data set [25] in a line: Toxicity in OVX-induced bone loss C57BL/6 mouse model assessed as change in behaviour at 10 mg/kg, po for 6 weeks. Format: organism-based. As to conditions: in vivo, 1008 h. In short, it runs like this: as §3

As to `Cc1cc(SCc2sc(-c3ccc(C(F)(F)F)c(F)c3)nc2C)ccc1OCC(=O)O`, the outcome in the data set with Mesenchymal stem cells [1], with Mesenchymal stem cells [7] and in the data set with Mus musculus [9] was Active. The Activity entry (in the data set with L929 [2]; with L929 [6]; in data set [8]; in [11]; with Mesenchymal stem cells [12]) was “Toxic” throughout. Further, the EC50 in data set [3] (read-out: EC50) worked out at 2.5 µM; in [13] (read-out: EC50), 9.53 µM. Also, the outcome in the data set with Mesenchymal stem cells [4] and with Mesenchymal stem cells [5] was inactive. The molecule also returned an Emax in data set [10] above 108%.

Take `Cc1cc(N(C)Cc2sc(-c3ccc(C(F)(F)F)cc3)nc2C)ccc1/C=C/C(=O)O`: the outcome in the data set with Mesenchymal stem cells [1], in the data set on Mus musculus [14], in the data set on Mesenchymal stem cells [17], in the data set with Mesenchymal stem cells [7], in the data set with Mus musculus [22] and with Mus musculus [9] was Active. The Activity result is “Toxic” in data set [15]; “Non-Toxic” with L929 [2]; “Non-Toxic” in data set [16]; “Toxic” with L929 [6]; “Toxic” in [19]; “Toxic” in data set [8]. Further, the Activity result (in [24]; with Mesenchymal stem cells [12]; in data set [25]) was “Toxic” throughout. Moreover, the EC50 result is “Not Active” in data set [3] (cos-7), 0.335 µM in data set [20] and “Not Active” in data set [13] (cos-7). The outcome in the data set on Mesenchymal stem cells [4], with Mesenchymal stem cells [5] and in the data set on Mesenchymal stem cells [23] was inactive. Moreover, the Stability entry in [18] is reported as “Stable”. In [21], the selectivity ratio is 250.
